In PubChem BioAssay AID1885 (Broad Institute, 2009):
In all, about 300,000 compounds went through this assay and about 4,400 (1.5%) were called active. This is one part of a sample in which actives are shown more often than they occur. A number with no mark means an inactive call.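 The calls were made as follows: active = mean inhibition across valid replicates above about 55% (limit read from the data); inconclusive = mean below that limit but half or more replicates reach it; inactive = mean below it, under half of replicates reach it.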

Test: Trypanosoma cruzi replication blockers in host cells – luminescence, NIH3T3 host cells, primary screen (AID 1885);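 also: signal also drops with host cell toxicity which is not excluded here; 0% = plate median of DMSO wells and 100% = zero luminescence signal; higher percent means less beta-gal luminescence so fewer parasites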
Conditions: T. cruzi beta-gal in NIH3T3, luminescence, 90 h; stronger effect = higher value; concentration not given here
In short: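 Incubation – ≥90 h infection period, 3 h prior cell attachment · System – NIH/3T3 fibroblasts plus reporter T. cruzi · Doses – compound pinned at 50 nL/well, DMSO · Read-out basis – percent inhibition of parasite-derived β-gal signal · Signal – luminescent β-galactosidase signal after 60 min lysis · Also added – 5000 T. cruzi trypomastigotes/well · Medium – Low-serum DMEM with 2% FBS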

| SMILES | inhibition |
| --- | --- |
| COc1ccc(C(=O)NCC(=O)N/N=C/c2ccc([N+](=O)[O-])s2)cc1OC | 64.6% (active) |
| C/C(=N\NC(=O)c1ccccc1F)c1ccccn1 | 23.5% |
| Cc1ncn(C23CC4CC(CC(O)(C4)C2)C3)n1 | 5.6% |
| Oc1ccc2ccccc2c1N=Nc1nccs1 | 71.1% (active) |
| O=c1[nH]c(CN2CCOCC2)nc2cc(Cl)ccc12 | -13.1% |
| CC(=O)c1sc(N/N=C\c2ccc(C)cc2)nc1C | -6.96% |
| COC(=O)C1=CN(Cc2ccc(OC)c(OC)c2)C=C(C(=O)OC)C1c1cccs1 | 65% (active) |
| Cn1c(=O)n(C)c2cc(NS(=O)(=O)c3ccc(F)cc3)ccc21 | 2.2% |
| COc1ccc(C(=O)NCC(c2ccco2)N2CCc3ccccc32)cc1OC (stereo unspecified) | 5.94% |
| CS(=O)(=O)N(CC(=O)N1CCc2ccccc2C1)c1ccc(Br)cc1 | 17.3% |
| CC(=O)NCCC(=O)Nc1cc(S(=O)(=O)N2CCOCC2)ccc1N1CCOCC1 | -12% |
| COc1cc(C(=O)N2CCN(C3CCC(C)CC3)CC2)cc(OC)c1OC (stereo unspecified) | 25.8% |
| O=C(NC(=S)Nc1ccccc1C(=O)O)c1ccc(-c2ccc(Br)cc2)o1 | 61.6% (active) |
| Cc1cc(C)c(C)c(S(=O)(=O)N2CCN(C(=O)c3ccc4c(=O)n5c(nc4c3)CCC5)CC2)c1C | -5.27% |
| Cc1ccc(Cc2nnc(SCC(=O)Nc3ccc(C)cc3C)[nH]c2=O)cc1 | -8.53% |
| CCOC(=O)N1CCN(C(c2cccnc2)c2ccc3cccnc3c2O)CC1 (stereo unspecified) | 30.1% |
| Cc1ccc(C(=O)NCC(=O)OCc2nnc(-c3ccccc3)o2)cc1 | 0.567% |
| Cc1c(Cl)c([N+](=O)[O-])nn1CCCC(=O)NC(C)c1ccccc1 (stereo unspecified) | 6.9% |
| CCN1CCN(C(c2cccnc2)c2cc(Cl)c3cccnc3c2O)CC1 (stereo unspecified) | 57.7% (active) |
| O=C(N1CCCC1)C12CC3CC(C1)CC(C(=O)N1CCCC1)(C3)C2 | -14.8% |
| CCC(C)(C)n1nnnc1C(c1cccs1)N1CCN(Cc2ccccc2)CC1 (stereo unspecified) | 5.19% |
| S=C(Nc1ccc(Br)cc1)NC1CCN(Cc2ccccc2)CC1 | 42% |
| O=C(CSc1ccc(-c2ccc(Br)cc2)nn1)NCC1CCCO1 (stereo unspecified) | -13.2% |

| SMILES | inhibition |
| --- | --- |
| C1CC1Cc1noc(CN2CCN(CC3CC3)CC2)n1 | 1.1% |
| CCc1ccc(S(=O)(=O)N/N=C\c2ccc([N+](=O)[O-])o2)cc1 | 19% |
| O=C(CSc1ncnc2c1nnn2Cc1ccc(F)cc1)NC1CCCC1 | 59.1% (active) |
| COCCCn1c(SCC(=O)Nc2oc(C)c3c(C)n[nH]c(=O)c23)nc2sc3c(c2c1=O)CCC3 | 2.14% |
| O=C(c1ccc2nc(N3CCOCC3)sc2c1)N1CCN(c2ccc(Cl)cc2)CC1 | 2.47% |
| CC1(C)S[C@@H]2[C@H](N=CN3CCCCCC3)C(=O)N2[C@H]1C(=O)O | 4.45% |
| CC(C)c1cc(C(N)=O)c(NC(=O)c2cccc(COc3ccc(Br)cc3)c2)s1 | 60.2% (active) |
| CC(C)(C)c1ccc(C(=O)NCCn2c(N)c(C#N)c3nc4ccccc4nc32)cc1 | -43.8% |
| Clc1ccc(-c2cc(C3CCNCC3)[nH]n2)c(Cl)c1 | 65.5% (active) |
| CN(C)CCN(C(=O)C1=COCCO1)c1nc2ccc(Cl)cc2s1 | 41.8% |
| CCCOc1ccc(NC(=O)C2OC3OC(C)(C)OC3C3OC(C)(C)OC23)cc1 (stereo unspecified) | 4.62% |
| O=C(CCCCCn1c(=S)[nH]c2cc3c(cc2c1=O)OCO3)N1CCN(c2ccc(F)cc2)CC1 | 7.91% |
| COc1ccc(NS(=O)(=O)c2ccc(C)c(C(=O)NCC(c3cccs3)N3CCOCC3)c2)cc1 (stereo unspecified) | 20.6% |
| Cc1cccc(C)c1OCC(O)CN1CCCCC1 (stereo unspecified) | -1.54% |
| Cc1ccc(-c2c[n+](CC(=O)Nc3ccccc3)c3n2CCC3)cc1 | -0.923% |
| O=C(COC(=O)c1ncc(Cl)c(Cl)c1Cl)NNC(=O)c1ccccc1 | -29.7% |
| CC(C)c1ccc(NC(=S)NNc2ccc(Cl)c(C(=O)O)c2)cc1 | 14.4% |
| CCOc1ccc(NC(=O)CCC(=O)NNC(=O)NC2CCCCC2)cc1 | 8.19% |
| CCc1ccccc1NC(=O)NCCN1CCCCC1 | 1.39% |
| O=C(NCc1cccnc1)c1cc(S(=O)(=O)N2CCOCC2)c(Cl)cc1Cl | 3.92% |
| Cc1cc2nc3n(c2cc1C)CC1CC(C(=O)NCCC(C)C)N(C)C31 (stereo unspecified) | -2.62% |
| CCCCn1c(N)c(N(Cc2ccccc2OC)C(=O)COc2cc(C)ccc2Cl)c(=O)[nH]c1=O | 6.73% |
| CC1(C)O[C@H]2CC(=O)OCC23[C@H]2CC[C@@]4(C)[C@H](c5ccoc5)OC(=O)[C@H]5O[C@]54[C@]2(C)C(=O)C[C@@H]13 (stereo partly specified) | -3.05% |
